This is a sample that favours compounds with a hit; in the whole collection about 2.5% have one here.
NPY Y2 blocker: NPY-Y2 (human) receptor antagonism | P49146 | NPY-Y2 expressing cells, antagonist mode | inhibition, % at 2.7 µM | actives 0.99% (n = 140,000) | AID 793; in the data active = inhibition above about 17%
NPY-Y1 PAM-ag: potentiates or activates human NPY-Y1 receptor; P25929; NPY-Y1 expressing cells, potentiator/agonist activation; activation, % at 3.6 µM; actives 0.37% (n = 220,000); AID 1304; in the data active = activation above about 33%, passing the limit was not always enough;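 also: cells stimulated with NPY at EC10 then isoproterenol at EC100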
Target sequence (P25929 whole entry, looked up): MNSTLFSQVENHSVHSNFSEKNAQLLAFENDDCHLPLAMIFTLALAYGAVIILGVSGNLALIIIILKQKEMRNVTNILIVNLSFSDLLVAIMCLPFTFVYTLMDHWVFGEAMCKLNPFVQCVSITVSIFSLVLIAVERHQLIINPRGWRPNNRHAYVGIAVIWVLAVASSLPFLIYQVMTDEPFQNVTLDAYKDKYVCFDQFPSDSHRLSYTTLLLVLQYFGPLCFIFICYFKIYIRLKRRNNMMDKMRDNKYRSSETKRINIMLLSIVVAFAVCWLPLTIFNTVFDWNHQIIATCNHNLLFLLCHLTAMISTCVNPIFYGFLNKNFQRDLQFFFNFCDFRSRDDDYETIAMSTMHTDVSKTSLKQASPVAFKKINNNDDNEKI
NPY Y1 blocker: blocks the human neuropeptide Y Y1 receptor | P25929 | HEK293-CNG Y1 cells, membrane potential fluorescence; NPY at EC95, then isoproterenol | inhibition, % at 3.6 µM | actives 1% (n = 200,000);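 active = inhibition above the campaign mean inhibition of all tested compounds plus 3 SD, cut at about 20% in these data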
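Benchmarks – high control isoproterenol alone, low control NPY with isoproterenol · Material – HEK293 Y1/CNG channel cell line · Times – dye 3 h, compound 60 min room temperature, stimulation 45 min · Probe or stimulus – NPY (25 nM), isoproterenol (1 µM), Ro 20-1724 (25 µM) · Evaluation – % inhibition of NPY effect · Signal – fluorescence, membrane potential probe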
Insulin prom up: MIN6 insulin promoter up-regulation | MIN6 insulin promoter-GFP reporter, high-content imaging; active compounds read high | z-score at 5 µM | actives 0.3% (n = 190,000) | AID 1625;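 active = z-score above 3 at 5 µM with at least 500 cells counted in the well; inconclusive = wells under 500 cells, flagged as cytotoxic or low count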
INS promoter inh: TRM-6 insulin promoter activity inhibition. TRM-6 cells, insulin promoter-eGFP reporter, imaging; reporter expression induced with tamoxifen. inhibition, % at 2 µM. actives 0.9% (n = 130,000). AID 1273;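 active = inhibition above the mean plus 3 SD, with well images judged a real hit on visual review, cut at about 60% in these data, passing the limit was not always enough; inconclusive = inhibition over the cutoff but images rejected on review; inactive = inhibition not above the cutoff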
NPY-Y2 PAM-ag: potentiators or agonists of human neuropeptide Y receptor Y2; P49146; activation, % at 3.6 µM; actives 0.45% (n = 220,000); cells expressing NPY-Y2, potentiator/agonist read-out; in the data active = activation above about 27%;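 also: cells stimulated with NPY near EC25 plus isoproterenol at EC100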
NPY-Y2 confirm: human NPY-Y2 potentiation or agonism, confirmation. shares compounds with NPY-Y2 PAM-ag. cell-based NPY-Y2 potentiator/agonist assay. activation, % at 3.6 µM. actives 20% (n = 450). AID 1539; in the data active = activation above about 33%
NPY-Y1 potentiator: potentiates or activates NPY-Y1, counter-screen for NPY-Y2 hits. shares compounds with NPY-Y2 PAM-ag. Y1 HEK293-CNG cells, membrane potential fluorescence. activation, % at 3.6 µM. actives 20% (n = 450); in the data active = activation above about 45%;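 also: cells stimulated with submaximal NPY then isoproterenol with phosphodiesterase inhibitor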
NPY-Y1 ag 2: activates human NPY-Y1, counter-screen for NPY-Y2 potentiators; HEK293 Y1-CNGC, membrane potential fluorescence, agonism; actives 37% (n = 450); shares compounds with NPY-Y2 PAM-ag; activation, % at 3.6 µM;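 active = activation above the mean of DMSO-only control wells plus 3 SD, cut at about 18% in these data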;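 also: cells stimulated with 1 µM isoproterenol plus the PDE inhibitor Ro 20-1724; Y1 agonists lower the membrane potential dye signal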
CNGC inhibitor: blocks CNG channel activity, counter-screen for NPY-Y2 potentiators. inhibition, % at 3.6 µM. HEK293-CNG parental, isoproterenol cAMP, membrane potential fluorescence. shares compounds with NPY-Y2 PAM-ag. actives 32% (n = 450);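 active = inhibition above the control-well mean plus 3 SD of those wells, cut at about 22% in these data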
Y2 agonist ctr: activates human NPY-Y2 receptor in potentiator counter-screen | AID 1710 | activation, % at 3.6 µM | actives 56% (n = 450) | shares compounds with NPY-Y2 PAM-ag | HEK293 Y2/CNGC cells, membrane potential fluorescence, agonist mode;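 active = activation above the mean of solvent-only control wells plus 3 SD, cut at about 10% in these data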;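 also: cells stimulated by isoproterenol with no NPY added so direct agonism is tested; agonism lowers probe fluorescence through less cAMP and CNG channel opening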
Hits are given with their value; n = inactive; u = inconclusive; x = no result shown.

SMILES | NPY Y2 blocker | NPY-Y1 PAM-ag | NPY Y1 blocker | Insulin prom up | INS promoter inh | NPY-Y2 PAM-ag | NPY-Y2 confirm | NPY-Y1 potentiator | NPY-Y1 ag 2 | CNGC inhibitor | Y2 agonist ctr
CCC(=O)N1COC[C@@H]1Cc1ccccc1 | n | n | n | n | n | n | x | x | x | x | x
COc1ccc(OCC(O)CNC(=O)Nc2ccccc2)cc1 (configuration not stated) | x | n | x | n | x | 44 | n | n | n | n | n
CC(=O)Nc1c(C(=O)C2CC2)oc2ccccc12 | n | n | n | n | n | n | x | x | x | x | x
COC(=O)CSc1nnc(-c2ccc(OC)cc2OC)o1 | n | n | n | n | n | 49.9 | 36.1 | 61.4 | 36.1 | 49.1 | 24.8
NC(=NCCc1c[nH]c2ccccc12)NC(=O)c1ccc(Cl)cc1 | x | n | n | n | n | 28 | n | n | 39 | 37 | 42
Cc1ccc(S(=O)(=O)N2C(=O)/C(=C3\SC(=S)NC3=O)c3ccccc32)cc1 | x | n | x | n | x | n | x | x | x | x | x
CN(C)CCCN(C(=O)/C=C/c1cccs1)c1nc2c(F)cccc2s1 | x | n | n | n | n | 35.9 | 65.8 | 73.4 | 54.9 | 63.4 | 64.5
COCCN1C(=O)C(CC(=O)Nc2ccc(C(C)=O)cc2)SC1=Nc1ccccc1 (configuration not stated) | n | n | n | n | n | 43 | 37 | 49 | 42 | 34 | 34
Cc1cccc2sc(N(CCCN(C)C)C(=O)COc3ccc(Cl)cc3)nc12 | x | n | n | n | n | n | x | x | x | x | x
COc1ccc(-c2n[nH]c(C)c2-c2cnn(-c3ccccc3)c2)c(O)c1C | n | n | n | n | n | n | x | x | x | x | x
Cc1sc(-c2ccccn2)nc1OC(=O)c1ccc(F)cc1F | x | n | n | n | x | 37 | n | n | n | n | 18
CCC(C(=O)Nc1sc(C(N)=O)c(C)c1C(=O)OC)c1ccccc1 (configuration not stated) | x | n | n | n | n | n | x | x | x | x | x
COc1ccc(OCC(O)CNC(=O)Nc2ccc(F)cc2)cc1 (configuration not stated) | x | n | x | n | x | n | x | x | x | x | x
O=C(CCC1CCCC1)N1CCC(N2CCCCCC2)CC1 | n | n | n | n | n | n | x | x | x | x | x
O=C(/C=C/c1cn(-c2ccccc2)nc1-c1cccnc1)N1CCCC1 | x | n | n | n | n | 27.8 | n | n | n | n | 14.9
O=C(O)C1CCCN1c1nc(C(F)(F)F)nc2ccccc12 (configuration not stated) | x | n | n | n | x | 75 | n | n | n | n | n
Cc1cc2oc(C(=O)Nc3ccc(S(=O)(=O)Nc4onc(C)c4C)cc3)cc(=O)c2cc1Cl | x | n | x | n | x | n | x | x | x | x | x
CN(C)/C=C/C(=O)Oc1ccc(Cl)cc1Cl | x | n | n | x | n | n | x | x | x | x | x
Cc1cccc(-n2c(N)cc(=O)nc2SCC(=O)Nc2cc(C)on2)c1 | n | n | n | n | n | 79 | n | n | n | n | n
Cc1cc(N/C(=N/S(=O)(=O)c2ccc(F)cc2)c2ccccc2)n(-c2ccccc2)n1 | x | n | n | n | n | 28 | n | n | n | n | n
c1ccc2c3c([nH]c2c1)-c1[nH]ncc1CC3 | n | n | n | n | n | n | x | x | x | x | x
CC(=O)Nc1ccc(S(=O)(=O)N2CCc3c(Cl)cccc3C2)cc1 | n | n | n | n | x | n | x | x | x | x | x
Cc1ccc(-n2c(SCC(N)=O)nc3c(c2=O)C2(CCCC2)Cc2ccccc2-3)cc1 | n | n | n | n | n | 35 | n | 47 | 43 | 29 | 42
CCSc1nnc(NC(=O)CCNS(=O)(=O)c2cc(Br)cnc2N)s1 | n | n | n | n | n | 28 | n | n | 24 | n | 24
O=C(OC1CCOC1=O)c1cccc(S(=O)(=O)N2CCc3ccccc3C2)c1 (configuration not stated) | x | n | n | n | x | n | x | x | x | x | x
SMILES | NPY Y2 blocker | NPY-Y1 PAM-ag | NPY Y1 blocker | Insulin prom up | INS promoter inh | NPY-Y2 PAM-ag | NPY-Y2 confirm | NPY-Y1 potentiator | NPY-Y1 ag 2 | CNGC inhibitor | Y2 agonist ctr
OCC1CCCCN1C(=S)Nc1cccc(Cl)c1 (configuration not stated) | x | n | n | n | x | n | x | x | x | x | x
Cc1cc(N/N=C/c2ccc(F)cc2)nc(NCc2ccccc2)n1 | x | n | x | n | x | n | x | x | x | x | x
CCN(C(=O)CSc1ncccc1C(=O)O)C1CCCCC1 | x | n | n | n | x | n | x | x | x | x | x
N#C/C(=N/Nc1ccc([N+](=O)[O-])cc1)C(=N)N1CCCCC1 | x | n | n | x | n | 35 | n | 45 | 43 | 28 | 30
O=C(N/N=C/c1ccc(OC(F)F)cc1)c1cccc(S(=O)(=O)N2CCOCC2)c1 | x | n | n | x | x | 57 | n | n | n | n | 10
CN(C)c1ccc(C(=O)N2CCCC2)cc1 | x | n | n | n | x | n | x | x | x | x | x

Assay outcomes as filed in PubChem BioAssay.
